Assay outcomes from PubChem BioAssay.
This is a sample that favours compounds with a hit; in the whole collection about 0.6% have one here.
C-LANA FP – inhibitors of KSHV C-LANA binding to DNA, primary screen, biochemical, fluorescence polarization, FAM-LBS DNA, MBP-C-LANA, single point. Kaposi's sarcoma herpesvirus LANA C-terminal domain (residues 932-1162) DNA binding. inhibition, % at 9 µM. AID 504423, 2011. 340,000 tested, 0.078% active;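 active = highest replicate inhibition at or above 60% at 9 µM, even if other replicates fall short; inactive = all replicates below 60% inhibition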
Keap1-Nrf2 PPI – Keap1-Nrf2 protein-protein interaction inhibitors, primary screen, biochemical, fluorescence polarization, single point; Kelch-like ECH-associated protein 1 (Homo sapiens), Q14145; Keap1 Kelch-Nrf2 peptide fluorescence polarization, 1536-well; inhibition, % at 9.4 µM; 340,000 tested, 0.15% active; AID 504523, 2011; in the data active = inhibition above about 12%;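 note: human Keap1 Kelch domain with fluorescein labeled Nrf2 9mer peptide probe; higher means more block of Keap1 binding to Nrf2 peptide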
Rtt109 HAT inh – inhibitors of C. albicans Rtt109/Vps75 HAT, primary screen, biochemical, ThioGlo CoA-SH fluorescence, plate reader. 330,000 tested, 0.16% active. purified Rtt109/Vps75, 4 h. inhibition, % at 34.9 µM;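 active = inhibition of at least 50% in every replicate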
Target sequence (Q5AAJ8 whole entry, looked up): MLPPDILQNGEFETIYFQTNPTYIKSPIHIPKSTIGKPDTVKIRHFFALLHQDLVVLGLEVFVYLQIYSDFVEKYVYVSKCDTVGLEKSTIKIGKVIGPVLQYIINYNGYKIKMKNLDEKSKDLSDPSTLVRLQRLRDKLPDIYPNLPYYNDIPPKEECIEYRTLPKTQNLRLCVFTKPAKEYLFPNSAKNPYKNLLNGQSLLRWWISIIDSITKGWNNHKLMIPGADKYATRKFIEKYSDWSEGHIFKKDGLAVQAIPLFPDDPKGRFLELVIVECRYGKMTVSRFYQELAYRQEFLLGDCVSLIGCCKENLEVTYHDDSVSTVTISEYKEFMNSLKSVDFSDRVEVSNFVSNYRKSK
Tn6 DDE FP – inhibitors of Tn6 peptide binding to fibrin DD(E), primary screen, biochemical, fluorescence polarization, human fibrin, Tn6 probe. Fibrin DD(E) TRITC-Tn6 fluorescence polarization displacement. inhibition, % at 8.3 µM. 370,000 tested, 0.21% active. AID 720509, 2013;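 active = inhibition above a per-campaign cutoff: mean of compounds within control limits plus 3 SD, cut at about 15% in these data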
DDE Tn7 FP inh – inhibitors of Tn7 peptide binding to fibrin DD(E), primary screen, biochemical, fluorescence polarization, human fibrin, Tn7 probe; 370,000 tested, 0.13% active; FP displacement of FITC-Tn7 peptide from fibrin DD(E); 0% = median of compound wells per plate; inhibition, % at 8.3 µM; Fibrinogen beta chain (Homo sapiens), P02675;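 active = inhibition above the mean of compounds falling within the control limits plus 3 SD of them, cut at about 14% in these data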
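Assay system: Human clot-derived fibrin DD(E) complex | Buffer or medium: Tris/NaCl/CaCl2 buffer, pH 7.8 | Repeats: One replicate per compound | Benchmarks: Aha-Tn7 high control | Measure: % inhibition scaled between sample-field median and high-control FP | Schedule: 10 min plus 3 h, room temperature | Signal: Fluorescence polarization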
DDE Tn7 confirm – inhibitors of Tn7 peptide binding to fibrin DD(E), confirmation, biochemical, fluorescence polarization, human fibrin, Tn7 probe. shares compounds with DDE Tn7 FP inh. FP displacement of TRITC-Tn7 peptide from DD(E); 0% set at plate's compound-well median. inhibition, % at 8.3 µM. 460 tested, 5% active;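 active = inhibition above the campaign cutoff, the mean of compounds within control limits plus 3 SD, cut at about 14% in these data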;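 note: displacers lower polarization since freed probe rises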
Tn7 DDE ctr – DD(E)-Tn7 binding inhibition, counter-screen; shares compounds with DDE Tn7 FP inh; fibrin DD(E), TRITC-Tn7 probe displacement, fluorescence polarization; inhibition, % at 8.3 µM; 460 tested, 3% active;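 active = inhibition above the cutoff, the mean of compounds lying between the control bounds plus 3 SD of those compounds, cut at about 17% in these data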
Large screens that a line does not name were inactive (follow-up assays come after a bar, where shown).

O=c1ccc(-c2ccc(S(=O)(=O)N3CCCCC3)o2)n[nH]1	DDE Tn7 FP inh 14 | DDE Tn7 confirm inactive | Tn7 DDE ctr inactive
O=C(Cn1nnc(-c2ccc(F)cc2)n1)Nc1ccc2c(c1)OCCO2	DDE Tn7 FP inh 15 (no result: Rtt109 HAT inh) | DDE Tn7 confirm inactive | Tn7 DDE ctr inactive
CN(C)S(=O)(=O)N1CCC(Oc2ccc(C(=O)N3C[C@@H]4CCC[C@H]3C4)cc2)CC1	DDE Tn7 FP inh 14 | DDE Tn7 confirm inactive | Tn7 DDE ctr inactive
COCCn1c2nc(=O)n(-c3ccccc3)c(=O)c-2nc2ccccc21	DDE Tn7 FP inh 51 (no result: C-LANA FP, Keap1-Nrf2 PPI, Rtt109 HAT inh) | DDE Tn7 confirm 26 | Tn7 DDE ctr inactive
CC[C@@]12C(=O)N(c3ccc(OC)cc3)C(=O)N1[C@H](c1ccc(Cl)cc1)[C@@H]1C(=O)N(C3CCCCC3)C(=O)[C@@H]12	DDE Tn7 FP inh 16 | DDE Tn7 confirm inactive | Tn7 DDE ctr inactive
CCN1CCN(c2nc3ccccc3nc2C(C#N)S(=O)(=O)c2ccc(C)cc2)CC1 (stereo unspecified)	none
Cc1ccc2c(c1)C1CS(=O)(=O)N(CCc3ccccc3)CN1C2 (stereo unspecified)	none (no result: C-LANA FP, Keap1-Nrf2 PPI, Rtt109 HAT inh)
Cc1cccc(C)c1-n1nnnc1C1c2ccccc2OCC(=O)N1Cc1ccc(F)cc1 (stereo unspecified)	none (no result: C-LANA FP, Keap1-Nrf2 PPI, Rtt109 HAT inh)
Cc1c(NS(=O)(=O)c2cc([N+](=O)[O-])ccc2Cl)c(=O)n(-c2ccccc2)n1C	DDE Tn7 FP inh 14 | DDE Tn7 confirm inactive | Tn7 DDE ctr inactive
COc1ccc(CCNC(=O)CC2SC(=NCc3ccccc3)NC2=O)cc1 (stereo unspecified)	DDE Tn7 FP inh 15 | DDE Tn7 confirm inactive | Tn7 DDE ctr inactive
COc1ccc(-c2nnn(CC(=O)Nc3ccc4c(c3)OCCO4)n2)cc1OC	none (no result: Tn6 DDE FP, DDE Tn7 FP inh)
O=C1Nc2ccccc2S/C1=C/c1cccs1	none
CCCC/C=C1/C(c2ccccc2)N(Cc2ccc(OC)cc2OC)C2=NC(c3ccccc3)CC(=O)N21 (stereo unspecified)	none (no result: C-LANA FP, Keap1-Nrf2 PPI, Rtt109 HAT inh)
O=C(c1ccccc1)N1CCSc2sccc2C1=O	DDE Tn7 FP inh 15 | DDE Tn7 confirm inactive | Tn7 DDE ctr inactive
COc1ccccc1NS(=O)(=O)c1cccc(C(=O)NCC(c2ccco2)N(C)C)c1 (stereo unspecified)	DDE Tn7 FP inh 14 | DDE Tn7 confirm inactive | Tn7 DDE ctr inactive
O=C(CCCOc1ccc(Cl)cc1)N1CCCCCC1	DDE Tn7 FP inh 14 | DDE Tn7 confirm inactive | Tn7 DDE ctr inactive
Cc1[nH]c2c(C)cccc2c(=O)c1CN1CCCCCC1	DDE Tn7 FP inh 16 (no result: Rtt109 HAT inh) | DDE Tn7 confirm inactive | Tn7 DDE ctr inactive
CCOC(=O)N1CCN(Cc2nc(-c3ccc(Cl)cc3)no2)CC1	DDE Tn7 FP inh 15 | DDE Tn7 confirm inactive | Tn7 DDE ctr inactive
CN(Cc1ccc(F)cc1)C(=O)c1cccc2c1C(=O)N(Cc1cccnc1)C2	none (no result: C-LANA FP, Keap1-Nrf2 PPI, Rtt109 HAT inh)
COC(=O)[C@]12C[C@H](CC(=O)NCCc3ccccc3OC)C(=O)N(Cc3ccccc3)C1=C[C@H](COCc1ccccc1)O[C@@H]2C	none (no result: C-LANA FP, Keap1-Nrf2 PPI, Rtt109 HAT inh)
Cc1ccc(S(=O)(=O)n2nc(-c3cccnc3)nc2N)cc1	none
Cc1ccc(C)c(N2CCN(S(=O)(=O)c3ccc(-c4ccc(=O)[nH]n4)o3)CC2)c1	none
O=C(NCc1ccccc1F)C1C2C=CC3(CN(Cc4ccccc4)C(=O)C13)O2 (stereo unspecified)	none (no result: C-LANA FP, Keap1-Nrf2 PPI, Rtt109 HAT inh)
